Here are results for 19 molecules from ChEMBL document CHEMBL1641525, “Antiproliferative and apoptotic sesquiterpene lactones from Carpesium faberi” (Bioorg Med Chem Lett, 2011).

Values after ≈ are worked out from the molar mass of the structure shown. Active and inactive are the calls of the source. No cut-off for these calls is given here. Some results are limits rather than exact numbers.

The test system of assay [1] is MCF7. Description: Antiproliferative activity against human MCF7 cells after 48 hrs by MTT assay. Type of assay: functional, cell-based. The settings on record: MCF7, 48 h. In outline:
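MCF-7 (ATCC) grown in DMEM + 10% heat-inactivated FBS, penicillin/streptomycin, 37 °C, 5% CO2. Exponential cells seeded 4.0×10^3/well; after 24 h treated with a range of concentrations for 48 h in the dark. Medium refreshed, then MTT (1 mg/mL) for 4 h; formazan dissolved in DMSO, OD 570 nm. 0.5% DMSO negative control. IC50 from log concentration–viability curves.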

Assay [2] has as its system MCF7. The assay is described as follows: Cell cycle arrest in human MCF7 cells assessed as accumulation at G2/M phase at IC50 concentration after 24 hrs using propidium iodide staining by flow cytometry. Type of assay: functional, cell-based.
For assay [3], the system named is MCF7. Description: Cell cycle arrest in human MCF7 cells assessed as accumulation at sub-G1 phase at IC50 concentration after 24 hrs using propidium iodide staining by flow cytometry. Type of assay: functional.

In general, IC50 refers to the concentration needed to halve the response being measured. A low value points to higher potency.

For `C[C@@H]1C[C@@H]2OC(=O)[C@@H](C)[C@H]2C[C@]2(C)[C@@H](O[C@@H]3O[C@H](CO)[C@@H](O)[C@H](O)[C@H]3O)CC[C@@H]12`, the IC50 in the assay with MCF7 [1] is above 50 µg/mL.

For the molecule `C=C1C(=O)O[C@@H]2C[C@](C)(O)C3=CC[C@](C)(O)[C@@H]3C[C@H]12`, in the assay on MCF7 [1], the IC50 stood at 38.8 µg/mL (≈ 147 µM). For `C=C1C(=O)O[C@@H]2C[C@]3(C)[C@@H](CC[C@H](C)OC(C)=O)[C@@H]3C[C@H]12`, in the assay on MCF7 [1], the midpoint of inhibition, the IC50, lay at 9.4 µg/mL (≈ 32.2 µM). Moreover, in the assay on MCF7 [2], the outcome was Active. The Activity in the assay with MCF7 [3] was above 5%. `C=C1C(=O)O[C@H]2C[C@](C)(O)C3=CC[C@](C)(O)[C@@H]3C[C@H]12` yielded an IC50 with MCF7 [1] of 31.9 µg/mL (≈ 121 µM).

Turning to `C=C1C(=O)O[C@@H]2C[C@](C)(O)C3=CC[C@@](C)(O)[C@@H]3C[C@H]12`, in the assay on MCF7 [1], the IC50 was 26.5 µg/mL (≈ 100 µM). Molecule `C=C1C[C@H](O)C[C@]2(C)C[C@H]3OC(=O)[C@@H](C)[C@H]3C[C@@]12O` displayed an IC50 in the assay on MCF7 [1] above 50 µg/mL. Same read-out and setting: in the case of `C/C(=C\CO)CC[C@@H]1[C@@]2(C)CCCC(C)(C)[C@@H]2CC[C@@]1(C)O` it was 18.6 µg/mL (≈ 60.3 µM); in that of `C=C1C(=O)O[C@@H]2C[C@@H](C)[C@@H]3CCC(=O)[C@@]3(C)C[C@H]12`, 3.9 µg/mL (≈ 15.7 µM); in that of `C=C1C(=O)O[C@H]2C=C(C)[C@@H]3CC[C@](C)(O)[C@@H]3C[C@H]12` [4-EPI-ISOINUVISCOLIDE], 16.3 µg/mL (≈ 65.6 µM).

The molecule `C[C@@H]1C(=O)O[C@@H]2C[C@@]3(C)O[C@@H]3C[C@H](O)[C@@]3(C)O[C@@H]3C[C@H]12` [CARABROLACTONE A] yielded an IC50 in the assay on MCF7 [1] above 50 µg/mL. The molecule `C=C1C(=O)O[C@H]2C[C@@H](C)[C@@H]3CC[C@H](O)[C@@]3(C)[C@@H](O)[C@H]12` [CARABROLACTONE B] showed an IC50 with MCF7 [1] of 10.7 µg/mL (≈ 40.2 µM). On the same count and under the same terms, in the case of `COc1cccc2c1C(=O)c1c(O)c3c(c(O)c1C2=O)C[C@@](O)(C(C)=O)C[C@@H]3O[C@H]1C[C@H](N)[C@H](O)[C@H](C)O1` [DAUNORUBICIN] it was 0.5 µg/mL (≈ 0.948 µM); in that of `O=c1[nH]cc(F)c(=O)[nH]1` [FLUOROURACIL], 14.1 µg/mL (≈ 108 µM). `C=C1C(=O)O[C@H]2C[C@@](C)(O)C3=CC[C@](C)(O)[C@@H]3C[C@H]12` [GUAIANOLIDE]: in the assay with MCF7 [1], half-maximal inhibition (IC50) was put at 31.7 µg/mL (≈ 120 µM). Besides, the outcome in the assay on MCF7 [2] was Active. For the same molecule, in the assay with MCF7 [3], the Activity is above 5%.

`C=C1C(=O)O[C@@H]2C[C@@]3(C)C[C@@H](O)CC(=C)[C@@H]3C[C@H]12` [IVALIN] showed an IC50 with MCF7 [1] of 12.5 µg/mL (≈ 50.3 µM). `C=C1C(=O)O[C@H]2C[C@@H](C)[C@@H]3CC[C@H](O)[C@@]3(C)C[C@H]12` [PSEUDOGUAIANOLIDE]: in the assay on MCF7 [1], the IC50 came out at 9.8 µg/mL (≈ 39.1 µM). For the same molecule, the outcome with MCF7 [2] was Active. On the same counts, the results for `C=C1C(=O)O[C@@H]2C[C@@]3(C)CCCC(=C)[C@]3(O)C[C@H]12` [TELEKIN] are 3 µg/mL (≈ 12.1 µM) and “Active”.

In turn, `C=C1C(=O)O[C@@H]2C[C@H](C)C(CCC(C)=O)=CC[C@H]12` [TOMENTOSIN] showed an IC50 in the assay on MCF7 [1] above 50 µg/mL.

For `C/C(=C\CO)CCC[C@H](C)CCC[C@H](C)CCCC(C)C` [TRANS-PHYTOL], in the assay on MCF7 [1], the IC50 was above 50 µg/mL.
